Measured values as given in paper PMC12667952 (bioRxiv, 2025).
Positions count from the first letter of the chain named. Entries after “also recorded” stand apart in the source; their conditions may differ. Where two headings read alike, the source gives them in different places.

How the values were obtained:
[1] = biological target: T1, hGlyT2^D633E (Homo sapiens, UniProt Q9Y345, D633E); test: Reversibility; assay type: cell-based
T1 sequence (Q9Y345 1-797 D633E): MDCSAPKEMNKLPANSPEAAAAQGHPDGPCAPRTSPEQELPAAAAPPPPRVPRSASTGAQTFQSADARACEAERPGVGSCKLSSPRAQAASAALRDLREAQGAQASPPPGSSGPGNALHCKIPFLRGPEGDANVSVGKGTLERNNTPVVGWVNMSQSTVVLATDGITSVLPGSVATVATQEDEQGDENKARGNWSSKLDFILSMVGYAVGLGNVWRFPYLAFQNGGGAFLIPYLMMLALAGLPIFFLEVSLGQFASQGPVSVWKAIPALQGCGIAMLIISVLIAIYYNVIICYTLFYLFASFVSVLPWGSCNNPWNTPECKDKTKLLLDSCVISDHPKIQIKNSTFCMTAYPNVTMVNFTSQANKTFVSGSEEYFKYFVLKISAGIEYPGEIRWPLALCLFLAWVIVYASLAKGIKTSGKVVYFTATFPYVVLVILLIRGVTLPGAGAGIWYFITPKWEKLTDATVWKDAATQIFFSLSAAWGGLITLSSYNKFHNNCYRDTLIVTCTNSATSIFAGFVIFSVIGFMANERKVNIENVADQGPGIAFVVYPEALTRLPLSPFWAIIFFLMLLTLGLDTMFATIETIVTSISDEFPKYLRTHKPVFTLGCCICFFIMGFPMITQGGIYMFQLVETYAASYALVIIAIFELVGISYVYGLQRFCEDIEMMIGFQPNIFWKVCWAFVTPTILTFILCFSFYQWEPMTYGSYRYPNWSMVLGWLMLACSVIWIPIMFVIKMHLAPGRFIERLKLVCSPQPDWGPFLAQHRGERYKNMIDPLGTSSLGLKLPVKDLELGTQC

[2] = biological target: T2, hGlyT2^W215F (Homo sapiens, UniProt Q9Y345, W215F); test: Reversibility; assay type: cell-based
T2 sequence (Q9Y345 1-797 W215F): T1 sequence (Q9Y345 1-797 D633E) with W215F, E633D

[3] = test system: CCI mice; test: Cold allodynia; assay type: in vivo, mouse; conditions: for Peak reduction of response rate to acetone stimulus: by 2-hour time point
Procedure, shortened: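 CCI mice tested 14 days after surgery. […] Acetone-evoked cold allodynia scored before surgery, at t = 0 before dosing, and at 0.5, 1, 1.5, 2, 4 and 6 h. Expressed as % of maximal possible responses. Two-way ANOVA with Dunnett's test versus vehicle.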

[4] = biological target: T3, hGlyT2^WT (Homo sapiens, UniProt Q9Y345); assay type: cell-based
T3 sequence (Q9Y345 1-797): T1 sequence (Q9Y345 1-797 D633E) with E633D

[5] = test system: mice; test: Side effect scoring; assay type: in vivo, mouse
Procedure, shortened: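 Adverse events, including sedation, recorded at each time point as mice were placed in the testing apparatus after i.p. dosing. Each scored 0–3 (none, mild, moderate, severe), and scores averaged per treatment group.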

[6] = test system: adrenergic receptors; test: Cerep panel off-target selectivity screen, adrenergic receptors; assay type: binding; conditions: 1 × 10^-5 M

Compound: CN(C)C1(CNC(=O)c2ccc3c(c2)CCN3C(=O)c2ccccc2)CCOCC1 [RPI-GLYT2–82, 1-benzoyl-N-((4-(dimethylamino)tetrahydro-2H-pyran-4-yl)methyl)indoline-5-carboxamide]
- Washout of inhibitor from hGlyT2^D633E [1]: almost immediate
- Washout of inhibitor from hGlyT2^W215F [2]: almost immediate
- Peak reduction of response rate to acetone stimulus ([3]; 50 mg/kg i.p.): 59%
- Peak reduction of response rate to acetone stimulus ([3]; 100 mg/kg i.p.): 62%
- Efficacy at alleviating cold allodynia compared to gabapentin ([3]; 50 and 100 mg/kg): comparable efficacy to the control compound gabapentin; also recorded: equivalent efficacy
- Time of peak anti-allodynia effects, cold allodynia ([3]; 50 and 100 mg/kg): ≤ 2 h
- IC50 [4]: 0.55 µM
- IC50 ([4]; IC50, inhibition of glycine transport currents, hGlyT2^WT, Xenopus oocytes, currents generated by EC50 (30 μM) glycine, n = 5): 0.554 µM
- Sedation ([5]; 250 mg/kg (maximal dose)): transient sedation
- Time to full recovery from sedation ([5]; 250 mg/kg i.p.): ≤ 90 min
- Activity at adrenergic receptors [6]: inactive
